Where “and” joins values, the source holds several entries; their conditions need not be identical. Identical values can stand only once.

In series [1] the test system is Mus musculus. The series can be described thus: Biodistribution was measured in mice liver 60 minutes after intravenous injection of [125I]-labeled styrylbenzene. The format is ADME, organism-based. The settings on record: in vivo, 1 h. In short, it runs like this: (§1)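 ICR mice (2-3 months old, 20-30 g) under ether anesthesia received 5-10 µCi ¹²⁵I tracer in 0.15 mL saline by tail-vein injection. Animals were killed by cardiac excision at set times post-injection. Organs were removed, weighed and γ-counted. Values are % dose per organ against diluted injectate aliquots, taking blood and muscle as 7% and 40% of body weight. Mean of 3-4 mice ± SD.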

The test system of series [2] is Mus musculus. The series can be described thus: Biodistribution was measured in mice lung 30 minutes after intravenous injection of [125I]-labeled styrylbenzene. To be noted: in vivo, 0.5 h. Format: ADME, organism-based. The procedure, abridged:
as §1

Series [3] relates to Mus musculus. The series can be described thus: Biodistribution was measured in mice spleen 5 minutes after intravenous injection of [125I]-labeled styrylbenzene. Format: ADME, organism-based. The settings on record: in vivo. In short, it runs like this: (§2)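 ICR mice (2-3 months old, 20-30 g) under ether anesthesia; 0.15 mL saline containing 5-10 µCi ¹²⁵I tracer injected into tail vein. Sacrifice by cardiac excision at set times; organs removed, weighed, γ-counted. Expressed as % dose per organ versus diluted aliquots of injectate. Mean of three or four mice ± SD.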

Series [4] relates to Mus musculus. The series can be described thus: Biodistribution was measured in mice blood 5 minutes after intravenous injection of [125I]-labeled styrylbenzene. The format is ADME, organism-based. The settings on record: in vivo. In short, it runs like this: as §1
The subject of series [5] is Mus musculus. The series can be described thus: Biodistribution was measured in mice liver 30 minutes after intravenous injection of [125I]-labeled styrylbenzene. To be noted: in vivo, 0.5 h. The format is ADME, organism-based. The procedure, abridged: as §1
In series [6] the test system is Mus musculus. The series can be described thus: Biodistribution was measured in mice skin 30 minutes after intravenous injection of [125I]-labeled styrylbenzene. Format: ADME, organism-based, Zone of skin. To be noted: in vivo, 0.5 h. In short, it runs like this: as §1
Series [7] concerns Mus musculus. The series can be described thus: Biodistribution was measured in mice spleen 60 minutes after intravenous injection of [125I]-labeled styrylbenzene. Format: ADME, organism-based. To be noted: in vivo, 1 h. The procedure, abridged:
as §2

Series [8] relates to Mus musculus. The series can be described thus: Biodistribution was measured in mice heart 30 minutes after intravenous injection of [125I]-labeled styrylbenzene. The format is ADME, organism-based. To be noted: in vivo, 0.5 h. The procedure, abridged: as §1
For series [9], the target named is T1, Amyloid-beta precursor protein (Homo sapiens, UniProt P05067). The series can be described thus: Inhibition constant for amyloid beta compared to [125I]TZDM. In short, it runs like this: (§3)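 Aβ(1-40) or Aβ(1-42) aggregated at 0.5 or 0.25 mg/mL respectively in pH 7.4 buffer (10 mM sodium phosphate, 1 mM EDTA), 37 °C, 36-42 h with shaking. Competition against ¹²⁵I radioligand with fibrils 10-50 nM (final), 10% EtOH, 1 mL. Incubation 3 h room temperature. Bound ligand collected by GF/B filtration, γ-counted. Ki by nonlinear regression. Mean ± SEM, three experiments in duplicate.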

For series [10], the system named is Mus musculus. The series can be described thus: Biodistribution was measured in mice blood 30 minutes after intravenous injection of [125I]-labeled styrylbenzene. Format: ADME, organism-based. To be noted: in vivo, 0.5 h. The procedure, abridged:
as §1

The target in series [11] is T1, Amyloid-beta precursor protein. The series can be described thus: Inhibition constant for aggregates of amyloid beta compared to [125I]IMSB. In short, it runs like this: as §3
The test system of series [12] is Mus musculus. The series can be described thus: Biodistribution was measured in mice brain 60 minutes after intravenous injection of [125I]-labeled styrylbenzene. Format: ADME, organism-based. The settings on record: in vivo, 1 h. The procedure, abridged:
as §1

The test system of series [13] is Mus musculus. The series can be described thus: Biodistribution was measured in mice muscle 60 minutes after intravenous injection of [125I]-labeled styrylbenzene. The format is ADME, organism-based, Muscle tissue. To be noted: in vivo, 1 h. In short, it runs like this: as §1
Series [14] deals with Mus musculus. The series can be described thus: Biodistribution was measured in mice lung 5 minutes after intravenous injection of [125I]-labeled styrylbenzene. Format: ADME, organism-based. To be noted: in vivo. In short, it runs like this:
as §1

The subject of series [15] is Mus musculus. The series can be described thus: Biodistribution was measured in mice brain 5 minutes after intravenous injection of [125I]-labeled styrylbenzene. The format is ADME, organism-based. To be noted: in vivo. The procedure, abridged:
as §1

The subject of series [16] is Mus musculus. The series can be described thus: Biodistribution was measured in mice lung 60 minutes after intravenous injection of [125I]-labeled styrylbenzene. Format: ADME, organism-based. The settings on record: in vivo, 1 h. In short, it runs like this: as §1
The subject of series [17] is Mus musculus. The series can be described thus: Biodistribution was measured in mice spleen 30 minutes after intravenous injection of [125I]-labeled styrylbenzene. Format: ADME, organism-based. To be noted: in vivo, 0.5 h. The procedure, abridged:
as §2

Series [18] relates to Mus musculus. The series can be described thus: Biodistribution was measured in mice kidney 30 minutes after intravenous injection of [125I]-labeled styrylbenzene. The format is ADME, organism-based. The settings on record: in vivo, 0.5 h. In short, it runs like this:
as §1

Series [19] concerns Mus musculus. The series can be described thus: Biodistribution was measured in mice liver 5 minutes after intravenous injection of [125I]-labeled styrylbenzene. Format: ADME, organism-based. To be noted: in vivo. The procedure, abridged: as §1
Series [20] concerns Mus musculus. The series can be described thus: Biodistribution was measured in mice heart 60 minutes after intravenous injection of [125I]-labeled styrylbenzene. The format is ADME, organism-based. To be noted: in vivo, 1 h. The procedure, abridged: as §1
For series [21], the system named is Mus musculus. The series can be described thus: Biodistribution was measured in mice kidney 60 minutes after intravenous injection of [125I]-labeled styrylbenzene. Format: ADME, organism-based. The settings on record: in vivo, 1 h. In short, it runs like this: as §1
Series [22] concerns Mus musculus. The series can be described thus: Biodistribution was measured in mice muscle 30 minutes after intravenous injection of [125I]-labeled styrylbenzene. Format: ADME, organism-based, Muscle tissue. The settings on record: in vivo, 0.5 h. The procedure, abridged:
as §1

Series [23] concerns Mus musculus. The series can be described thus: Biodistribution was measured in mice blood 60 minutes after intravenous injection of [125I]-labeled styrylbenzene. Format: ADME, organism-based. The settings on record: in vivo, 1 h. The procedure, abridged:
as §1

In series [24] the test system is Mus musculus. The series can be described thus: Biodistribution was measured in mice skin 5 minutes after intravenous injection of [125I]-labeled styrylbenzene. The format is ADME, organism-based, Zone of skin. To be noted: in vivo. The procedure, abridged: as §1
Series [25] deals with Mus musculus. The series can be described thus: Biodistribution was measured in mice kidney 5 minutes after intravenous injection of [125I]-labeled styrylbenzene. The format is ADME, organism-based. To be noted: in vivo. The procedure, abridged:
as §1

For series [26], the system named is Mus musculus. The series can be described thus: Biodistribution was measured in mice heart 5 minutes after intravenous injection of [125I]-labeled styrylbenzene. The format is ADME, organism-based. To be noted: in vivo. The procedure, abridged: as §1
In series [27] the test system is Mus musculus. The series can be described thus: Biodistribution was measured in mice skin 60 minutes after intravenous injection of [125I]-labeled styrylbenzene. Format: ADME, organism-based, Zone of skin. The settings on record: in vivo, 1 h. The procedure, abridged: as §1
In series [28] the test system is Mus musculus. The series can be described thus: Biodistribution was measured in mice brain 30 minutes after intravenous injection of [125I]-labeled styrylbenzene. To be noted: in vivo, 0.5 h. Format: ADME, organism-based. The procedure, abridged: as §1
For series [29], the system named is Mus musculus. The series can be described thus: Biodistribution was measured in mice muscle 5 minutes after intravenous injection of [125I]-labeled styrylbenzene. The format is ADME, organism-based, Muscle tissue. The settings on record: in vivo. In short, it runs like this: as §1

T1 sequence (P05067 whole entry): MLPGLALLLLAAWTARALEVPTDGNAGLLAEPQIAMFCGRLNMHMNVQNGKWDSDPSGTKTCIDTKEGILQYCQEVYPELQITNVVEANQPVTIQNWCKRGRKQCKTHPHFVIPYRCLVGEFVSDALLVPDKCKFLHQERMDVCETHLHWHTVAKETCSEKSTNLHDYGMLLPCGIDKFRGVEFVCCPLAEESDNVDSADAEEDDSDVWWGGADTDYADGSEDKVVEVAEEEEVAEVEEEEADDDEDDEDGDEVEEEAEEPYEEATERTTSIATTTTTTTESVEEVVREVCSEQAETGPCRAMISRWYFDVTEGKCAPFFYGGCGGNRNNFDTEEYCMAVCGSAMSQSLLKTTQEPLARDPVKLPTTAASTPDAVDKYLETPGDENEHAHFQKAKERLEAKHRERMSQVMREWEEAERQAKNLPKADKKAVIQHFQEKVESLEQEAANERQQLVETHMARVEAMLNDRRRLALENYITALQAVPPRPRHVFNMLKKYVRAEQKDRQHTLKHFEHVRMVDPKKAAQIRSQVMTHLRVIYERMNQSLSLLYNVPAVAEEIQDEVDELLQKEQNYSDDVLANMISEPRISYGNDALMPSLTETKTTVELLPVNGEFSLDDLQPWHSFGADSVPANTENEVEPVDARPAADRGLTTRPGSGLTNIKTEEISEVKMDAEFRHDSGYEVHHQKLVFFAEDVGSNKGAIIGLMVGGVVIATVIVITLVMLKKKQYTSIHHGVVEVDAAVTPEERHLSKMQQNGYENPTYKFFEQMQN

With `COc1ccc(/C=C/c2ccc(/C=C/c3ccc(OC)c(C(=O)O)c3)c(I)c2)cc1C(=O)O`, the Dose/organ in the series with Mus musculus [1] worked out at 6.14%; in the series with Mus musculus [2] it was 0.31%; in the series on Mus musculus [3], 0.17%; in the series on Mus musculus [4] it was 22.52%; with Mus musculus [5], 24.47%; in the series on Mus musculus [6], 1.44%. Further, the Dose/organ in the series with Mus musculus [7] is 0.03%; in the series on Mus musculus [8], 0.18%; in the series with Mus musculus [10] it was 5.19%; with Mus musculus [12], 0.02%; with Mus musculus [13] it was 1.3%; with Mus musculus [14] it was 0.89%. The Dose/organ in the series on Mus musculus [15] came to 0.14%; in the series on Mus musculus [16], 0.16%; in the series with Mus musculus [17], 0.07%; in the series on Mus musculus [18] it was 0.46%; with Mus musculus [19] it was 47.85%; in the series on Mus musculus [20], 0.12%. Further, the Dose/organ was 0.23% in the series on Mus musculus [21]; 1.82% in the series with Mus musculus [22]; 2.17% in the series on Mus musculus [23]; 1.56% in the series with Mus musculus [24]; 1.31% with Mus musculus [25]; 0.43% in the series with Mus musculus [26]. Besides, the Dose/organ in the series with Mus musculus [27] was 1.02%; with Mus musculus [28], 0.03%; in the series on Mus musculus [29] it was 3.16%. Further, the Ki in series [9] is greater than 1000 nM; in series [11], 0.17 nM and 0.8 nM.
As for `O=C(O)c1cc(/C=C/c2ccc(/C=C/c3ccc(O)c(C(=O)O)c3)c(I)c2)ccc1O`, the Dose/organ with Mus musculus [1] is on record as 19.12%; in the series on Mus musculus [2], 0.3%; with Mus musculus [3], 0.25%; in the series on Mus musculus [4] it was 7.57%; in the series with Mus musculus [5], 30.16%; in the series with Mus musculus [6], 4.13%. Further, the Dose/organ in the series with Mus musculus [7] amounted to 0.07%; in the series with Mus musculus [8] it was 0.17%; in the series with Mus musculus [10], 2.98%; in the series on Mus musculus [12] it was 0.04%; in the series on Mus musculus [13], 2.98%; with Mus musculus [14], 0.81%. The Dose/organ was 0.27% with Mus musculus [15]; 0.25% in the series on Mus musculus [16]; 0.13% in the series on Mus musculus [17]; 0.77% in the series with Mus musculus [18]; 42.68% with Mus musculus [19]; 0.13% in the series on Mus musculus [20]. Moreover, the Dose/organ in the series on Mus musculus [21] was determined as 0.63%; in the series with Mus musculus [22] it was 3.9%; in the series on Mus musculus [23] it was 2.59%; in the series with Mus musculus [24], 4.02%; in the series on Mus musculus [25], 1.67%; in the series with Mus musculus [26], 0.33%. Also, the Dose/organ in the series with Mus musculus [27] is reported as 3.66%; in the series on Mus musculus [28], 0.06%; in the series on Mus musculus [29] it was 5.68%.
The molecule `CN(C)c1ccc(-c2nc3ccc(Br)cc3s2)cc1` returned a Ki in series [11] greater than 3000 nM.

A word on the Ki: it is the equilibrium dissociation constant of an inhibitor or competing ligand from its target. Low values mean higher affinity, high ones lower affinity.

The values are drawn from ChEMBL document CHEMBL1134439, “Radioiodinated styrylbenzenes and thioflavins as probes for amyloid aggregates” (J Med Chem, 2001).
